Tests used:
Format in all cases: functional, cell-based
A-375 = assay: Antiproliferative activity against human A375 cells after 72 hrs by MTT assay; conditions: A-375, 72 h
Method in brief: (§1)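 Cells grown in RPMI 1640 with 10% FBS and 1% penicillin-streptomycin at 37 °C, 5% CO2, then seeded overnight in 96-well plates. Test compounds were dissolved in DMSO (doxorubicin control in PBS) and given at various concentrations for 72 h at 37 °C. MTT (5 mg/mL in PBS) was added for 4 h and OD read at 570 nm. IC50 was taken from dose-response curves; mean ± SD, ≥3 independent experiments.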

HeLa = assay: Antiproliferative activity against human HeLa cells after 72 hrs by MTT assay; method in brief: as §1
HepG2 = assay: Antiproliferative activity against human HepG2 cells after 72 hrs by MTT assay; conditions: HepG2, 72 h; method in brief: as §1
B16 = assay: Antiproliferative activity against mouse B16 cells after 72 hrs by MTT assay; conditions: B16, 72 h; method in brief: as §1
MCF7 = assay: Antiproliferative activity against human MCF7 cells after 72 hrs by MTT assay; conditions: MCF7, 72 h; method in brief: as §1

SMILES | IC50 (A-375) [µM] | IC50 (HeLa) [µM] | IC50 (HepG2) [µM] | IC50 (B16) [µM] | IC50 (MCF7) [µM]
C=C(C)[C@@H]1CC[C@]2(C(=O)OC/C=C/CO)CC[C@]3(C)[C@H](CC[C@@H]4[C@@]5(C)CC[C@H](OC(C)=O)[C@@](C)(COC(C)=O)[C@@H]5CC[C@]43C)[C@@H]12 | 5.72 | 16.4 | 7.43 | > 100 | 15.9
C=C(C)[C@@H]1CC[C@]2(C(=O)N3CCC(N4CCCCC4)CC3)CC[C@]3(C)[C@H](CC[C@@H]4[C@@]5(C)CC[C@H](OC(C)=O)[C@@](C)(COC(C)=O)[C@@H]5CC[C@]43C)[C@@H]12 | 8.42 | 10.8 | 11.1 | 9.57 | 6.86
C=C(C)[C@@H]1CC[C@]2(C(=O)NCCCCn3nnc(-c4ccccn4)n3)CC[C@]3(C)[C@H](CC[C@@H]4[C@@]5(C)CC[C@H](OC(C)=O)[C@@](C)(COC(C)=O)[C@@H]5CC[C@]43C)[C@@H]12 | 1.81 | 17.9 | 3.91 | 4.75 | 16.1
C=CCN(CC=C)C(=O)[C@]12CC[C@@H](C(=C)C)[C@@H]1[C@H]1CC[C@@H]3[C@@]4(C)CC[C@H](OC(C)=O)[C@@](C)(COC(C)=O)[C@@H]4CC[C@@]3(C)[C@]1(C)CC2 | 19 | 9.84 | 8.41 | > 100 | 47.1
C=C(C)[C@@H]1CC[C@]2(C(=O)NCCN)CC[C@]3(C)[C@H](CC[C@@H]4[C@@]5(C)CC[C@H](OC(C)=O)[C@@](C)(COC(C)=O)[C@@H]5CC[C@]43C)[C@@H]12 | 9.99 | 7.39 | 7.99 | 4.61 | 3.93
C=C(C)[C@@H]1CC[C@]2(C(=O)N3CCOCC3)CC[C@]3(C)[C@H](CC[C@@H]4[C@@]5(C)CC[C@H](OC(C)=O)[C@@](C)(COC(C)=O)[C@@H]5CC[C@]43C)[C@@H]12 | 4.33 | 7.47 | 9.74 | 18.5 | 26.4
C=C(C)[C@@H]1CC[C@]2(C(=O)N3CCNCC3)CC[C@]3(C)[C@H](CC[C@@H]4[C@@]5(C)CC[C@H](OC(C)=O)[C@@](C)(COC(C)=O)[C@@H]5CC[C@]43C)[C@@H]12 | 18.8 | 18.8 | 17.7 | 13.1 | 4.89
C=C(C)[C@@H]1CC[C@]2(C(=O)OCCN3CCOCC3)CC[C@]3(C)[C@H](CC[C@@H]4[C@@]5(C)CC[C@H](OC(C)=O)[C@@](C)(COC(C)=O)[C@@H]5CC[C@]43C)[C@@H]12 | 8.71 | 9.18 | 12.3 | 24.2 | 97.6
C=C(C)[C@@H]1CC[C@]2(C(=O)N3CCC[C@H]3C(=O)OC)CC[C@]3(C)[C@H](CC[C@@H]4[C@@]5(C)CC[C@H](OC(C)=O)[C@@](C)(COC(C)=O)[C@@H]5CC[C@]43C)[C@@H]12 | 5.83 | 9.78 | 9.78 | 93.7 | 27.2
C=C(C)[C@@H]1CC[C@]2(C(=O)N3CCC(N4CCCCC4)CC3)CC[C@]3(C)[C@H](CC[C@@H]4[C@@]5(C)CC[C@H](O)[C@@](C)(CO)[C@@H]5CC[C@]43C)[C@@H]12 | 9.67 | 8.42 | 12.6 | 5.71 | 6.78
C=C(C)[C@@H]1CC[C@]2(C(=O)NCCN)CC[C@]3(C)[C@H](CC[C@@H]4[C@@]5(C)CC[C@H](O)[C@@](C)(CO)[C@@H]5CC[C@]43C)[C@@H]12 | 4.83 | 8.92 | 9.57 | 8.38 | 2.93
C=C(C)[C@@H]1CC[C@]2(C(=O)N3CCNCC3)CC[C@]3(C)[C@H](CC[C@@H]4[C@@]5(C)CC[C@H](O)[C@@](C)(CO)[C@@H]5CC[C@]43C)[C@@H]12 | 2.3 | 7.12 | 8.85 | 4.39 | 2.27
C=C(CO)[C@@H]1CC[C@]2(C(=O)OC(C)C)CC[C@]3(C)[C@H](CC[C@@H]4[C@@]5(C)CC[C@H](OC(C)=O)[C@@](C)(COC(C)=O)[C@@H]5CC[C@]43C)[C@@H]12 | 21.5 | 19.5 | 10.7 | 23.7 | 17.2
C=C(CO)[C@@H]1CC[C@]2(C(=O)OCC3CCCO3)CC[C@]3(C)[C@H](CC[C@@H]4[C@@]5(C)CC[C@H](OC(C)=O)[C@@](C)(COC(C)=O)[C@@H]5CC[C@]43C)[C@@H]12 (some centres undefined) | 12.5 | 17.8 | 18.7 | 41.8 | 33.6
C=C(CO)[C@@H]1CC[C@]2(C(=O)N3CCOCC3)CC[C@]3(C)[C@H](CC[C@@H]4[C@@]5(C)CC[C@H](OC(C)=O)[C@@](C)(COC(C)=O)[C@@H]5CC[C@]43C)[C@@H]12 | 31.8 | 18.3 | 20.7 | 39.3 | 17.3
C=C(CO)[C@@H]1CC[C@]2(C(=O)N3CCCCC3)CC[C@]3(C)[C@H](CC[C@@H]4[C@@]5(C)CC[C@H](OC(C)=O)[C@@](C)(COC(C)=O)[C@@H]5CC[C@]43C)[C@@H]12 | 53.7 | 11 | 11.3 | 64.3 | 22.2
C=C(CO)[C@@H]1CC[C@]2(C(=O)N3CCC[C@H]3C(=O)OC)CC[C@]3(C)[C@H](CC[C@@H]4[C@@]5(C)CC[C@H](OC(C)=O)[C@@](C)(COC(C)=O)[C@@H]5CC[C@]43C)[C@@H]12 | 11.8 | 13.1 | 10 | 69 | 32
C=C(C)[C@@H]1CC[C@]2(C(=O)NCC(=O)N[C@@H](C)C(=O)OC)CC[C@]3(C)[C@H](CC[C@@H]4[C@@]5(C)CC[C@H](O)[C@@](C)(CO)[C@@H]5CC[C@]43C)[C@@H]12 | 5.01 | 8.27 | 12.1 | 11.3 | 8.95
C=C(C)[C@@H]1CC[C@]2(C(=O)NCC(=O)N3CCC[C@H]3C(=O)OC)CC[C@]3(C)[C@H](CC[C@@H]4[C@@]5(C)CC[C@H](O)[C@@](C)(CO)[C@@H]5CC[C@]43C)[C@@H]12 | 3.34 | 4.84 | 9.33 | 8.23 | 7.58
C=C(C)[C@@H]1CC[C@]2(C(=O)O)CC[C@]3(C)[C@H](CC[C@@H]4[C@@]5(C)CC[C@H](O)[C@@](C)(COC(=O)N6CCC(N7CCCCC7)CC6)[C@@H]5CC[C@]43C)[C@@H]12 | 9.23 | 12.5 | 18.5 | 7.25 | 9.95
C=C(C)[C@@H]1CC[C@]2(C(=O)N3CCC(N4CCCCC4)CC3)CC[C@]3(C)[C@H](CC[C@@H]4[C@@]5(C)CC[C@@H]6OC(=O)OC[C@@]6(C)[C@@H]5CC[C@]43C)[C@@H]12 | 20.4 | 20.6 | 10.3 | 8.69 | 17.6
COc1cccc2c1C(=O)c1c(O)c3c(c(O)c1C2=O)C[C@@](O)(C(=O)CO)C[C@@H]3O[C@H]1C[C@H](N)[C@H](O)[C@H](C)O1 [DOXORUBICIN] | 0.13 | 0.13 | – | 0.14 | 0.19
